Compounds with a hit are over-represented: about 1.8% of the library has one in this group of screens.
Efflux pump inh: inhibitors of Candida antifungal efflux pumps expressed in yeast. S. cerevisiae Candida pump triplex, Nile Red efflux. inhibition, % at 10 µM. actives 0.44% (n = 330,000);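 active means plate passing quality check with inhibition over a set limit, or well fluorescence over plate mean plus 4 SD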;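 further: Nile Red retained in pooled yeast measured as flow cytometry median fluorescence; higher means more Nile Red kept so more efflux inhibition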
Cneo AK release: causes C. neoformans cell lysis; adenylate kinase release luminescence, 4 h; normalised: neutral wells 0, clomiphene wells 100; actives 0.2% (n = 360,000); AID 651654; lysis activity, % at 15 µM;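 active means mean lysis activity across replicates of at least 80%, whatever share of replicates individually reach that level; inactive means mean lysis activity below 80%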
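Signal: Adenylate kinase release luminescence | Assay system: Log-phase Cryptococcus neoformans yeast cells | Input: Cells at 5 × 10^6 per mL | Buffer or medium: Fresh YPD growth medium | Compound: Single dose | Schedule: Static 4 h at 37 °C with compound, 1 h detection | Controls: Clomiphene | Read-out: Luminescence rise reflecting yeast cell lysis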
Mot1-301 SUMO: SUMOylation pathway inhibition by Mot1-301 growth rescue | growth rescue, % at 18.8 µM | actives 1% (n = 320,000) | AID 2716 | S. cerevisiae Mot1-301 growth rescue, ATP luminescence, 38.5C; percent above DMSO median, 100 means doubled;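 active means every valid replicate shows activation above 250% relative to neutral control wells; inactive means the rest, any valid replicate at or below 250%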
C2C12 statin: protects C2C12 myotubes from simvastatin toxicity. rescue of ATP level, % at 7.49 µM. actives 0.78% (n = 330,000). ATP luminescence, 48 h; scaled: DMSO 0, geranylgeraniol control 100;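 active means mean ATP rescue above about 67%, or every replicate alone reaching that limit, limit read from the data, passing the limit was not always enough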;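 further: myotubes were challenged with 10 µM simvastatin during compound exposure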
Of the large screens only hits and unclear results are named; the others gave an inactive call; ! = a repeat was not active.

Cc1c(/C(O)=C2/C(=O)C(=O)N(CCN3CCOCC3)C2c2cccnc2)cnn1-c1ccccc1 (stereo not given)	Mot1-301 SUMO 446.8
C[C@@H]1CCCCO[C@@H](CN(C)Cc2ccc(Cl)c(Cl)c2)[C@H](C)CN([C@@H](C)CO)C(=O)c2cc(NC(=O)Cc3ccccc3)ccc2O1	C2C12 statin 106 (no result: Efflux pump inh, Mot1-301 SUMO)
COc1ccc(NC2=Nc3ccccc3N3C2=Nc2c(c(C)nn2-c2ccc(C)cc2)C3c2cccnc2)cc1 (stereo not given)	none (no result: Cneo AK release)
CC(NC(=O)C(=O)NCCCn1ccnc1)c1ccccc1 (stereo not given)	Mot1-301 SUMO 320.4 (no result: Cneo AK release)
C=C1[C@@H](CCO)N(S(=O)(=O)C(C)(C)C)C[C@@H]1C	none (no result: Efflux pump inh, Mot1-301 SUMO)
O=C(NCCCN1CCOCC1)C(=O)NCC1OCCCN1S(=O)(=O)c1cc(F)ccc1F (stereo not given)	none
CCC(=O)N[C@@H]1C=C[C@H](CC(=O)NCC2CCCCC2)O[C@H]1CO	Cneo AK release 87.1 (no result: Efflux pump inh, Mot1-301 SUMO)
Cc1cccc(OCC(=O)Nc2cc(C)on2)c1	C2C12 statin 122 (no result: Mot1-301 SUMO)
COc1ccccc1NS(=O)(=O)c1cccc(NC(=O)c2nc3nc(C)cc(C)n3n2)c1	C2C12 statin 126
C[C@@H]1CN([C@H](C)CO)C(=O)Cc2cc(NC(=O)CCCCCC(=O)Nc3ccccc3N)ccc2O[C@H]1CN(C)Cc1ccc(-c2ccccc2)cc1	C2C12 statin 135 (no result: Efflux pump inh, Mot1-301 SUMO)
CC(C)[Si](OCCCNS(=O)(=O)c1ccc(Br)cc1)(C(C)C)C(C)C	none (no result: Efflux pump inh, Mot1-301 SUMO, C2C12 statin)
COC(=O)c1sc(S(=O)(=O)Nc2ccc(C)cc2)c(C(=O)OC)c1C	none (no result: Cneo AK release, C2C12 statin)
O=C1CCC(/C=C/c2ccccc2)=NN1Cc1ccccc1Cl	none (no result: Cneo AK release, C2C12 statin)
Cc1cc(-c2cc(C(=O)NC3CCCC3)on2)nc(NC2CCCC2)n1	none
NS(=O)(=O)c1ccc(NC(=O)COc2ccc(S(=O)(=O)N3CCCC3)cc2)cc1	Mot1-301 SUMO 342.5
COc1ccc(/C=C/C(=O)Nc2sc(Cc3ccccc3)c(C)c2C(N)=O)cc1	none (no result: Cneo AK release)
Cn1c(=O)c2c(ncn2CC(=O)N(Cc2ccccc2)c2ccccn2)n(C)c1=O	Mot1-301 SUMO 298.6
CCCCN(CC)S(=O)(=O)N1CCC(C(=O)NCCCN2CCOCC2)CC1	none (no result: Cneo AK release, C2C12 statin)
CN(C)S(=O)(=O)c1cccc(NC(=O)CCc2nc3sc4c(c3c(=O)[nH]2)CCCC4)c1	none
CCOC(=O)/C(C#N)=C\C1=C(N2CCCC2)CC(C)(C)OC1	none (no result: C2C12 statin)
COC(=O)c1c(N)nc(C)n1-c1ccc(OC)cc1	none
COC(=O)c1sc(S(=O)(=O)Nc2ccc3cn[nH]c3c2)c(C(=O)OC)c1C	C2C12 statin 117
CC1Oc2ccccc2C=C1/C=N/Nc1ccc(C(=O)O)cc1 (stereo not given)	Mot1-301 SUMO 402 (no result: C2C12 statin)
O=C(CN1CCN(c2ccc(O)cc2)CC1)N(C1CC1)C1CCS(=O)(=O)C1 (stereo not given)	none
Cc1onc(-c2ccccc2)c1C(=O)N/N=C/c1cccc(O)c1	none (no result: Cneo AK release, C2C12 statin)
O=c1c(-c2ccc(F)cc2)[n+]([O-])c2ccccc2n1OCc1ccccn1	none
CN1c2ccc(-c3ccccc3)cc2[C@@H]2[C@@H](CCN2C(=O)c2cccc(F)c2)[C@@H]1CO	none (no result: Efflux pump inh, Mot1-301 SUMO)
COCCNC(=O)Nc1ccc2c(c1)N(C)C(=O)CS2	none
NNC(=O)COc1cccc2cccnc12	C2C12 statin 122
CSCC[C@H](NC(=O)[C@@H]1Cc2c([nH]c3ccccc23)C2c3ccccc3C(=O)N21)C(=O)NCC1CCCO1 (stereo not given in full)	Mot1-301 SUMO 793.0
Cc1ccc(C)c(S(=O)(=O)NCc2ccc(C(=O)N3CCCCC3C)cc2)c1 (stereo not given)	C2C12 statin 114
O=C(NC1CCCC1)N1CCCCN2[C@H](CO)[C@H](c3ccc(-c4cncnc4)cc3)[C@@H]2C1	Cneo AK release 103 (no result: Efflux pump inh, Mot1-301 SUMO, C2C12 statin)
O=C(NC1CCCCC1)C(=S)NCCc1ccccc1	none
C[C@H]1CN([C@@H](C)CO)C(=O)Cc2cc(NC(=O)CCCCCC(=O)Nc3ccccc3N)ccc2O[C@H]1CN(C)CC1CCCCC1	C2C12 statin 147 (no result: Efflux pump inh, Mot1-301 SUMO)
CC(NCc1ccc2c(c1)OCO2)C(=O)NC1CCCc2ccccc21 (stereo not given)	C2C12 statin 99
CC(C)N1CC(C(=O)Nc2ccccc2)CC1=O (stereo not given)	Mot1-301 SUMO 305
Cn1c(O)c(C2=c3ccccc3=NC2=O)sc1=Nc1ccc(Cl)cc1	C2C12 statin 97.4
C[C@H](CO)N1C[C@H](C)[C@H](CN(C)C(=O)Nc2ccc3c(c2)OCO3)OCCCC[C@H](C)Oc2ccc(NS(=O)(=O)c3ccc(F)cc3)cc2C1=O	C2C12 statin 81 (no result: Efflux pump inh, Mot1-301 SUMO)
COc1ccc(CN(C)C[C@H]2Oc3ccc(NC(=O)Nc4ccc(F)cc4)cc3CC(=O)N([C@H](C)CO)C[C@H]2C)cc1	none (no result: Efflux pump inh, Mot1-301 SUMO)
O=C(CSc1nnc(CNc2ccc(F)cc2)n1Cc1ccccc1)NCc1ccco1	none
O=C(CNCc1ccc(Cl)cc1)N1CCc2ccccc2C1	none
O=C(Nc1nccs1)c1nc(-c2ccccc2)n(-c2ccccc2)n1	Mot1-301 SUMO 314.0
Cc1[nH]c2ccc(-c3n[nH]c(=S)n3C)cc2c1C	none
C[C@@H]1CN([C@H](C)CO)C(=O)c2cc(-c3ccccc3F)cnc2O[C@H]1CN(C)Cc1ccccc1	none (no result: Efflux pump inh, Mot1-301 SUMO)
C=CCn1c(C)cc(C(=O)COC(=O)c2ccc(N)c([N+](=O)[O-])c2)c1C	Mot1-301 SUMO 771 (no result: Cneo AK release, C2C12 statin)
C/C=N\NC(=O)CNC(=O)CNC(=O)c1ccccc1	none (no result: Cneo AK release, C2C12 statin)
CC12CC3CC(C)(C1)CC(C(=O)NC(=S)N1CCCCC1)(C3)C2	Cneo AK release 111.4
COCC(C)n1c(SCC(=O)NNC(=O)c2ccc(F)cc2)nc2ccccc2c1=O (stereo not given)	Mot1-301 SUMO 346.4 (no result: Cneo AK release, C2C12 statin)
O=C(NCc1nc2ccccc2[nH]1)C1=C[C@H](C2CC2)C[C@H](OCc2ccc(CO)cc2)O1	Cneo AK release 81!
CC(=O)Nc1cccc(NS(=O)(=O)Cc2ccc(Cl)cc2)c1	none
Cc1cccc(-c2ccc([C@H]3[C@H](CO)N4CCCCN(C(=O)c5ccc6c(c5)OCO6)C[C@@H]34)cc2)c1	Cneo AK release 91 (no result: Efflux pump inh, Mot1-301 SUMO)
O=C1C2C(C(=O)N1CCc1ccccc1)C1C=CC2C12CC2 (stereo not given)	none
Cc1cc(NC(=O)CSc2nc3ccsc3c(=O)n2Cc2ccccn2)n[nH]1	C2C12 statin 93
C[C@H]1CN([C@@H](C)CO)C(=O)Cc2cc(NC(=O)CCCCCC(=O)Nc3ccccc3N)ccc2O[C@H]1CN(C)C(=O)Nc1ccccc1	Cneo AK release 94 (no result: Efflux pump inh, Mot1-301 SUMO)
N=c1n(-c2ccccc2)c(O)cc(=O)n1-c1ccccc1	C2C12 statin 123
COC(=O)c1cccc(OCC(O)Cn2ccnc2)c1 (stereo not given)	C2C12 statin 109
CC(=O)Nc1ccc(-c2ccnc3c2CC(C)(C(=O)NCc2ccc(F)c(F)c2)O3)cc1 (stereo not given)	none (no result: Efflux pump inh, Mot1-301 SUMO)
O=C(C[C@@H]1CC[C@H]2[C@@H](COC[C@@H](O)CN2C(=O)c2cccnc2)O1)NCc1ccc(-c2ccccc2)cc1	none (no result: Efflux pump inh, Mot1-301 SUMO)
COc1ccc(-c2nc(-c3ccc(O)cc3O)cs2)cc1OC	none (no result: Efflux pump inh, Mot1-301 SUMO)
O=C1OC(/C(=C\Nc2ccc(F)cc2F)[N+](=O)[O-])c2ccccc21 (stereo not given)	Mot1-301 SUMO 304.5 (no result: Cneo AK release, C2C12 statin)
CCCc1nnc2c(N(C)S(=O)(=O)c3ccc(C)cc3)nc3ccccc3n12	none (no result: Cneo AK release, C2C12 statin)
Cc1cc(C)cc(Nc2cnn(C34CC5CC(CC(CC(=O)O)(C5)C3)C4)c(=O)c2Cl)c1	none
O=C(COC(=O)c1cccc([N+](=O)[O-])c1)NC1CCCC1	none

Screening data (PubChem)
